Tests used:
[1] = Solubility in aqueous solution; type: physicochemical; conditions: observation
[2] = target: T1, recombinant dg-Bcan protein (Homo sapiens, UniProt Q96GW7); experiment: Octet binding kinetics analysis, recombinant dg-Bcan; conditions: Octet RED
T1 sequence (Q96GW7 23-911): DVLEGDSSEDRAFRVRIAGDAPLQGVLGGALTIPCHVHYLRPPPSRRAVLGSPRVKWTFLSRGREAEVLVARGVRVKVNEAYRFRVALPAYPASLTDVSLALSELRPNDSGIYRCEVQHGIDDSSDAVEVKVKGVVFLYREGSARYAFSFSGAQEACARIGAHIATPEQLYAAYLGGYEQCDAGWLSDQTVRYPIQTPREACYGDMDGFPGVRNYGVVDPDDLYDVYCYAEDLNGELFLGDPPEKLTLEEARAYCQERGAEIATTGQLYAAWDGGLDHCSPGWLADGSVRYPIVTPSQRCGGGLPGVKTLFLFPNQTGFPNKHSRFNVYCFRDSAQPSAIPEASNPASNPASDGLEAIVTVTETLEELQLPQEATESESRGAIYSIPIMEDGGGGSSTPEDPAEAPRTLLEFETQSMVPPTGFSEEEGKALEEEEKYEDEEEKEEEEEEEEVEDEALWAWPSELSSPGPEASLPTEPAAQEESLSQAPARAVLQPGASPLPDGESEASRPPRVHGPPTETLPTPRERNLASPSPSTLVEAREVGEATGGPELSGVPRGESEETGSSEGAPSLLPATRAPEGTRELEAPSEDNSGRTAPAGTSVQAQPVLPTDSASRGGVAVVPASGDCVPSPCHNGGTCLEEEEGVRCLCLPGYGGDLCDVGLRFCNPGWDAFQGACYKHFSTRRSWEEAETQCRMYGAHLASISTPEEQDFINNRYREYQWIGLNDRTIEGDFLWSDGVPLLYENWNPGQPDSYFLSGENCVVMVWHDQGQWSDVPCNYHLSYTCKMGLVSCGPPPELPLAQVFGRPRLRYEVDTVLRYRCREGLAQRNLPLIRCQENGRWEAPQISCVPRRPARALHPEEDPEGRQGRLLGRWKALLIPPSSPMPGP
In short: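 Binding kinetics of test peptides measured by biolayer interferometry (Octet RED384) against recombinant human brevican, deglycosylated before use and held in PBS with 0.1 mM EDTA, pH 6.8. Fully glycosylated Bcan served as a comparison protein. The run used working buffer (0.9% NaCl irrigation, 0.05% Tween) with 1000 rpm agitation at 30°C. KD and Rmax came from a one-site specific binding non-linear regression fit.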

dg-Bcan protein binding [2] | Substance | solubility in aqueous solution [1]
 | BTP-2 | insoluble and precipitated in aqueous solution
did not exhibit dg-Bcan protein binding | Scr-7 | 

Source: article PMC8114962 (Advanced therapeutics, 2021)
